Measurements published in ChEMBL document CHEMBL1909598, “Synthesis of purine-scaffold fluorescent probes for heat shock protein 90 with use in flow cytometry and fluorescence microscopy” (Bioorg Med Chem Lett, 2011).
Activity calls are given as the source filed them. No cut-off for these calls is given here.

Experiments:
[1] = tested on: MV4-11; experiment: Drug uptake in human MV4-11 cells assessed as CD45 staining of cells at 1 uM after 30 mins using 7-AAD staining by flow cytometry analysis; type: ADME, cell-based; conditions: mv4-11, 0.5 h
[2] = biological target: T1, Heat shock protein HSP90 (Homo sapiens) (UniProt P07900+P08238); experiment: Inhibition of Hsp90 in human MOLM13 cells assessed as decrease in cell viability after 24 hrs using DAPI staining by flow cytometry analysis; type: cell-based; conditions: MOLM-13
Outline: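 MOLM-13 cells exposed to derivatives at 1 μM, 37°C, 24 h. Viability scored by DAPI exclusion.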

[3] = Drug uptake in human lymphocytes assessed as CD45 staining of cells at 1 uM after 1 hr using 7-AAD staining by flow cytometry analysis; type: ADME, cell-based; conditions: lymphocyte
[4] = biological target: T1, Heat shock protein HSP90 (Homo sapiens); experiment: Binding affinity to Hsp90 in human MOLM13 cells assessed as staining of live cells at 1 uM after 4 hrs using DAPI staining by flow cytometry analysis; type: cell-based; conditions: MOLM-13
Outline: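 MOLM-13 cells exposed to each fluorescent derivative at 1 μM, 37°C, 4 h. Binding to live cells (DAPI negative) read by flow cytometry as mean fluorescence intensity.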

[5] = biological target: T1, Heat shock protein HSP90 (Homo sapiens); experiment: Inhibition of Hsp90 in human MOLM13 cells assessed as Raf1 degradation at 1 uM after 24 hrs using horseradish peroxidase by Western blot analysis; type: cell-based; conditions: MOLM-13
Outline: (§1)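 MOLM-13 cells treated with derivatives at 1 μM for 24 h. Steady-state mFLT3 and Raf-1 levels read by Western blot, with β-actin as the loading control.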

[6] = tested on: MOLM-13; experiment: Drug uptake in human MOLM13 cells assessed as CD45 staining of cells at 1 uM after 1 hr using 7-AAD staining by flow cytometry analysis; type: ADME, cell-based; conditions: molm-13, 1 h
[7] = tested on: MV4-11; experiment: Drug uptake in human MV4-11 cells assessed as intracellular localization at 1 uM after 24 hrs by DAPI staining based confocal fluorescence microscopy; type: ADME, cell-based; conditions: mv4-11, 24 h
Outline: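 MV4-11 cells given 1 μM probe at 37°C for 24 h, then fixed. Cells stained with Na⁺/K⁺-ATPase α1 antibody plus Alexa Fluor 568 secondary as the surface marker. DAPI used to mark non-viable cells. Imaged by confocal microscopy.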

[8] = biological target: Receptor-type tyrosine-protein kinase FLT3 (Homo sapiens) (UniProt P36888); experiment: Inhibition of Hsp90 in human MOLM13 cells assessed as FLT3 mutant degradation at 1 uM after 24 hrs using horseradish peroxidase by Western blot analysis; type: cell-based; conditions: MOLM-13; outline: as §1
Chain of Receptor-type tyrosine-protein kinase FLT3 (Homo sapiens) (P36888 whole entry): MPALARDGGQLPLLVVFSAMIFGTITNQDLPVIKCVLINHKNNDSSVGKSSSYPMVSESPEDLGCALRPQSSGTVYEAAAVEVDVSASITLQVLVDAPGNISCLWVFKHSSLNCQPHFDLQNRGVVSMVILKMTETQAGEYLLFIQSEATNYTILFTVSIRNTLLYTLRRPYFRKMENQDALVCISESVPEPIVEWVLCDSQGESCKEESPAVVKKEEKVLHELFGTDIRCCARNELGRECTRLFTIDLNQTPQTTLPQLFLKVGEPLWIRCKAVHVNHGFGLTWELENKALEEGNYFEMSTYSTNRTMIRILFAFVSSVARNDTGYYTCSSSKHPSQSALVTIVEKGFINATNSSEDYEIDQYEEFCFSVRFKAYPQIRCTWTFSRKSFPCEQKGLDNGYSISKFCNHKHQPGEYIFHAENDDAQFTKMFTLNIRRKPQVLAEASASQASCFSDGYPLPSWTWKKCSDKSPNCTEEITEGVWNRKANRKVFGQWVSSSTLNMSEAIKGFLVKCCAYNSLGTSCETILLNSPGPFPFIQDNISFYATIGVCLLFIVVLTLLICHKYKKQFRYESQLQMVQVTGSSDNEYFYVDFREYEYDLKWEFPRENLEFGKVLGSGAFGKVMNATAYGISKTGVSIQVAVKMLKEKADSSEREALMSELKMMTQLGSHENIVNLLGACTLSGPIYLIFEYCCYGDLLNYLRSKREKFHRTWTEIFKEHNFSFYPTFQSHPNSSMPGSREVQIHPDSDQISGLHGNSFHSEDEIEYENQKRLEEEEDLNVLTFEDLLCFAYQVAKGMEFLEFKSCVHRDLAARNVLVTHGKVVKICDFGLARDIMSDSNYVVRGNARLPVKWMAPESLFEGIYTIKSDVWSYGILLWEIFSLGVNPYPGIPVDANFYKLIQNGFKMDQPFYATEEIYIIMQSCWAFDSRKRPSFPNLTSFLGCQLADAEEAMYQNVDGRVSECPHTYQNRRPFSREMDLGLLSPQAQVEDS

CC(C)N(CCCn1c(Sc2cc3c(cc2I)OCO3)nc2c(N)ncnc21)C(=S)Nc1ccc(-c2c3ccc(=O)cc-3oc3cc(O)ccc23)c(C(=O)O)c1
Drug uptake [1]: Active | inhibition [2]: Active | Drug uptake [3]: Not Active | Activity [4]: Active | inhibition [5]: Active | Drug uptake [6]: Active | Drug uptake [7]: Active | inhibition [8]: Active

Nc1ncnc2c1nc(Sc1cc3c(cc1I)OCO3)n2CCCNCCCCCCNc1ccc([N+](=O)[O-])c2nonc12
inhibition [2]: Active | Activity [4]: Active | inhibition [5]: Active | Drug uptake [7]: Active | inhibition [8]: Active
